The results in this text go back to ChEMBL document CHEMBL3758088, “Synthesis and biological evaluation of enantiomerically pure glyceric acid derivatives as LpxC inhibitors” (Bioorg Med Chem, 2016).

pIC50, pKi: −log10 of the molar value. ≈ marks a conversion by molar mass, not a printed value.

Test [1] concerns Escherichia coli. Kind of test: Antibacterial activity against Escherichia coli BL21(DE3) incubated for 20 hrs by microdilution assay. The class given is functional. The method in brief: (§1)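 Broth microdilution in LB medium with 5% DMSO. Overnight cultures (LB, 37 °C, 200 rpm) were diluted 1:100 in fresh LB. Compounds were added from a twofold DMSO dilution series (5.12 mM to 20 nM stock), giving 256 μM to 1 nM final. Plates were shaken 20 h at 37 °C, 200 rpm. MIC was the lowest concentration with no visible growth.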

Test [2] concerns the target UDP-3-O-acyl-N-acetylglucosamine deacetylase (Escherichia coli K-12, UniProt P0A725, C63A). Kind of test: Inhibition of Escherichia coli LpxC C63A mutant using UDP-3-O-[(R)-3-hydroxymyristoyl]-N-acetylglucosamine substrate after 30 mins by fluorescence-bsed microplate assay.
The test system of test [3] is Escherichia coli. Kind of test: Antibacterial activity against Escherichia coli D22 incubated overnight by agar disk diffusion clearance assay. The class given is functional. In outline: (§2)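 Agar disc diffusion. 150 µL of an overnight LB culture (37 °C, 200 rpm) was spread on LB agar. 6 mm filter discs were loaded with 15 µL of 10 mM compound in DMSO, with DMSO and CHIR-090 discs as controls. Plates were incubated overnight at 37 °C and the diameter of the growth-inhibition zone was measured. Values are mean ± SD of three independent experiments.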

Test [4] concerns Escherichia coli. Kind of test: Antibacterial activity against Escherichia coli D22 incubated for 20 hrs by microdilution assay. The format is functional. Particulars: D22, 20 h. The method in brief: as §1
Test [5] deals with Escherichia coli. As to the kind of experiment: Antibacterial activity against Escherichia coli BL21(DE3) incubated overnight by agar disk diffusion clearance assay. The format is functional. In outline: as §2

Sequence of UDP-3-O-acyl-N-acetylglucosamine deacetylase (P0A725 whole entry C63A, the tested form may be a part): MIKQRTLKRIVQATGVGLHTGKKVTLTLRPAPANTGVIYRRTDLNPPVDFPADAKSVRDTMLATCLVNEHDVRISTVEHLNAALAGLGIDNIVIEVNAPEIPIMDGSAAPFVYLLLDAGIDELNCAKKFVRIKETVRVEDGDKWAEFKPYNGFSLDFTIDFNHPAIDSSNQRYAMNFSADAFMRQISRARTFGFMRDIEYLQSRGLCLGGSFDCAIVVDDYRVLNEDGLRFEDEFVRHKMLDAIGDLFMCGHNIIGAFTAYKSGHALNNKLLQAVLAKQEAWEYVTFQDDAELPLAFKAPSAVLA

In the case of `O=C(NO)[C@H](CO)OCc1ccc(C#Cc2ccc(CN3CCOCC3)cc2)cc1`, the MIC in the test with Escherichia coli [1] is 64 µM (≈ 26.3 µg/mL); against Escherichia coli [4] it was 2 µM (≈ 0.821 µg/mL). Moreover, the pIC50 in test [2] is 5.55. For the same molecule, the pKi in test [2] is 6.41. Besides, the “diameter of the inhibition zone (DIZ)” value in the test with Escherichia coli [3] is listed as 25.8 mm; in the test with Escherichia coli [5] it was 15.7 mm.
As to `C[C@@H](O)[C@H](NC(=O)c1ccc(C#Cc2ccc(CN3CCOCC3)cc2)cc1)C(=O)NO`, the figures for the MIC against Escherichia coli [1] and in the test on Escherichia coli [4] were 1 µM (≈ 0.437 µg/mL) and 0.032 µM (≈ 0.014 µg/mL), respectively.
`O=C(CO[C@H](CO)c1ccc(C#Cc2ccccc2)cc1)NO`: in the test with Escherichia coli [1], the minimal inhibitory concentration (MIC) amounted to 256 µM (≈ 79.7 µg/mL). Also, in test [2], the pIC50 was 6.32 and the negative logarithm of the Ki (pKi) was 7.18. The molecule further came in with a minimum inhibitory concentration (MIC) against Escherichia coli [4] of 4 µM (≈ 1.25 µg/mL).
The molecule `O=C(CO[C@@H](CO)c1ccc(C#Cc2ccccc2)cc1)NO` registered an MIC in the test with Escherichia coli [1] of 256 µM (≈ 79.7 µg/mL). Besides, in test [2], the pIC50 was 4.50 and the pKi is 5.36. Moreover, the MIC with Escherichia coli [4] is 32 µM (≈ 9.96 µg/mL).
Turning to `O=C(NO)[C@@H](CO)OCc1ccc(C#Cc2ccc(CN3CCOCC3)cc2)cc1`, the values for the minimal inhibitory concentration (MIC) in the test on Escherichia coli [1] and against Escherichia coli [4] were 128 µM (≈ 52.5 µg/mL) and 4 µM (≈ 1.64 µg/mL), respectively. The pIC50 in test [2] was 5.78. The molecule also showed a pKi in test [2] of 6.64. Moreover, the “diameter of the inhibition zone (DIZ)” value is reported as 22 mm in the test on Escherichia coli [3] and 12.3 mm with Escherichia coli [5].
Consider `O=C(CO[C@H](CO)c1ccc(C#Cc2ccc(CN3CCOCC3)cc2)cc1)NO`, for which the MIC in the test with Escherichia coli [1] amounted to 64 µM (≈ 26.3 µg/mL); in the test with Escherichia coli [4], 0.5 µM (≈ 0.205 µg/mL). In addition, the pIC50 in test [2] is 6.16. Further, the pKi in test [2] is 7.02.
Regarding `O=C(NO)[C@H](CO)O[C@H](CO)c1ccc(C#Cc2ccc(CN3CCOCC3)cc2)cc1`, the MIC in the test with Escherichia coli [1] is > 256 µM. In test [2], this molecule had a pIC50 of 5.59 and a negative-log Ki (pKi) of 6.44. This molecule also showed a minimal inhibitory concentration (MIC) in the test with Escherichia coli [4] of 4 µM (≈ 1.76 µg/mL).
For `O=C(COCc1ccc(C#Cc2ccccc2)cc1)NO`, the minimal inhibitory concentration (MIC) against Escherichia coli [1] was 128 µM (≈ 36 µg/mL); in the test on Escherichia coli [4], 4 µM (≈ 1.13 µg/mL). In addition, the pIC50 in test [2] is < 3.70.
For `O=C(NO)[C@@H](CO)OCc1ccc(C#Cc2ccccc2)cc1`, the MIC in the test with Escherichia coli [1] came out at 256 µM (≈ 79.7 µg/mL); with Escherichia coli [4] it was 8 µM (≈ 2.49 µg/mL). The molecule also gave a pIC50 in test [2] of 5.73. This molecule had a pKi in test [2] of 6.59. In addition, the “diameter of the inhibition zone (DIZ)” value in the test on Escherichia coli [3] was 17 mm; in the test on Escherichia coli [5], 10.3 mm.
Consider `O=C(CO[C@@H](CO)c1ccc(C#Cc2ccc(CN3CCOCC3)cc2)cc1)NO`, for which, in the test with Escherichia coli [1], the MIC is > 256 µM. For the same molecule, in test [2], the pIC50 was 3.70 and the pKi was 4.56. In the test with Escherichia coli [4], this molecule returned an MIC of 4 µM (≈ 1.64 µg/mL).
In the case of `O=C(NO)[C@H](CO)OCc1ccc(C#Cc2ccccc2)cc1`, the results for the MIC against Escherichia coli [1] and in the test on Escherichia coli [4] were 128 µM (≈ 39.9 µg/mL) and 4 µM (≈ 1.25 µg/mL), respectively. Moreover, the pIC50 in test [2] is 5.71. For the same molecule, in test [2], the pKi was 6.57. Moreover, the “diameter of the inhibition zone (DIZ)” value in the test with Escherichia coli [3] is given as 20.7 mm; in the test on Escherichia coli [5], 11.7 mm.
On to `O=C(COCc1ccc(C#Cc2ccc(CN3CCOCC3)cc2)cc1)NO`, for which the MIC against Escherichia coli [1] came to 64 µM (≈ 24.3 µg/mL); in the test with Escherichia coli [4], 1 µM (≈ 0.38 µg/mL). This molecule gave a pIC50 in test [2] of 4.98. The same molecule had a pKi in test [2] of 5.84.
